Source: ChEMBL document CHEMBL1132695, “2-(diethylamino)thieno1,3ŏxazin-4-ones as stable inhibitors of human leukocyte elastase” (J Med Chem, 1999)
pKd, pKi: −log10 of the molar value.

Experiments:
[1] = molecular target: T1, Neutrophil elastase (Homo sapiens) (UniProt P08246); experiment: Kon was the acylation association equilibrium rate constant of a competitive inhibition of human leukocyte elastase(HLE).
T1 sequence (whole entry): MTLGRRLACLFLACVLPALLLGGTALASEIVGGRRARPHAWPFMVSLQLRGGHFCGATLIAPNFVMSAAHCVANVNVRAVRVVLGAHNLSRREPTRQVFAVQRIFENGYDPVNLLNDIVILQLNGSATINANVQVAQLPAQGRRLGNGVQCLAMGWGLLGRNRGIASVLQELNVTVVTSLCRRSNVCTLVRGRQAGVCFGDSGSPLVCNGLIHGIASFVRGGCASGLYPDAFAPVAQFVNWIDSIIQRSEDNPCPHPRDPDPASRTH
In short: (§1)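 Elastase purified from human leukocytes by affinity chromatography; enzyme stock diluted into 50 mM sodium phosphate, 500 mM NaCl, pH 7.8. Substrate Suc-Ala-Ala-Pro-Val-pNA at 100 μM final (1.3 Km); inhibitor in DMSO added to cuvette. Progress-curve method at 25 °C, at least five inhibitor concentrations for oxazinones (single 2 μM for thiazinones); curves fitted for kobs, giving Kd, Ki, kon (acylation) and koff (deacylation).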

[2] = The alkaline hydrolysis second order rate constant(K OH) taken as log K.
Neutrophil elastase [3] = molecular target: T2, Neutrophil elastase (Homo sapiens, UniProt P08246); experiment: (§2) Inhibitory activity against human leukocyte elastase; in short: as §1
T2 sequence (P08246 whole entry): T1 sequence (whole entry)

[4] = molecular target: T1, Neutrophil elastase (Homo sapiens); experiment: Koff was the deacylation association equilibrium rate constant of a competitive inhibition human leukocyte elastase(HLE).; in short: as §1
Neutrophil elastase [5] = molecular target: T2, Neutrophil elastase; experiment: as §2; in short: as §1; remark: listed apart in the source
[6] = The alkaline hydrolysis second order rate constant(K OH) of the compound; format: ADME
In short: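 Spectrophotometric hydrolysis in aqueous buffer pH 11.25 at 25 °C; loss of long-wavelength UV chromophore followed at 335 nm as first-order exponential decay. Compounds from DMSO stocks, final 15–20 μM, 5% DMSO final. Second-order rate constant kOH- calculated from first-order rates.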

Neutrophil elastase [7] = molecular target: T2, Neutrophil elastase; experiment: as §2; in short: as §1; remark: listed apart in the source

Row | k on [1] [M⁻¹ s⁻¹] | Log K [2] | pKi (Neutrophil elastase [3]) | k off [4] [s⁻¹] | pKi (Neutrophil elastase [5]) | K [6] [M⁻¹ s⁻¹] | pKi (Neutrophil elastase [7]) | pKd (Neutrophil elastase [3]) | SMILES
1 | 10000 | -1.27 | 7.89 | 0.00013 | 7.88 | 0.054 | – | – | CCN(CC)c1nc2scc(C(C)C)c2c(=O)o1
2 | 2600 | 0.77 | 6.51 | 0.00079 | 6.52 | 5.9 | – | – | CCN(CC)c1nc2ccccc2c(=O)o1
3 | 9500 | -1.13 | 8.24 | 5.5e-05 | 8.24 | 0.075 | – | – | CCN(CC)c1nc2sc3ccccc3c2c(=O)o1
4 | 330 | -0.95 | 6.89 | 4.3e-05 | – | 0.11 | 6.88 | – | CCN(CC)c1nc2ccsc2c(=O)o1
5 | 2500 | -1.49 | 7.89 | 3.2e-05 | 7.90 | 0.032 | – | – | CCN(CC)c1nc2sc3c(c2c(=O)o1)CCCC3
6 | 530 | -0.91 | 6.59 | 0.00014 | 6.59 | 0.12 | – | – | CCN(CC)c1nc2sccc2c(=O)o1
7 | 3600 | -1.03 | 7.89 | 4.5e-05 | 7.90 | 0.094 | – | – | CCN(CC)c1nc2sc3c(c2c(=O)o1)CCC3
8 | 63 | -1.41 | 6.68 | 1.3e-05 | 6.69 | 0.039 | – | – | CCN(CC)c1nc2sc3c(c2c(=O)o1)C(C)CCC3 (stereo not drawn)
9 | 140 | -1.14 | 6.35 | 6.4e-05 | 6.35 | 0.073 | – | 5.26 | CCN(CC)c1nc2scc(C)c2c(=O)o1
10 | 4000 | -0.4 | 7.04 | 0.00036 | 7.04 | 0.4 | – | 6.21 | CCN(CC)c1nc2sc(C(N)=O)c(C)c2c(=O)o1
11 | 990 | -1.42 | 7.36 | 4.3e-05 | 7.36 | 0.038 | – | – | CCN(CC)c1nc2sc3c(c2c(=O)o1)CCCCC3
